# How the values were obtained:
# [1] = system: MT2; assay: Antiproliferative activity against human MT2 cells after 72 hrs by MTT assay; type: functional; details: MT2, 72 h
# Summary of the method: (§1)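 Cells were exposed to a range of concentrations for 72 h. Compounds came from 20 mM stocks in 100% DMSO. Cells were then given MEM with 0.4 mg/mL MTT for 2 h, and formazan was read at 570 nm. GI50 was taken from percentage conversion relative to mock-treated controls and reported as mean SD of three independent experiments.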
# [2] = Cell cycle arrest in human NPC-TW01 cells assessed as accumulation at sub-G1 phase at 10.5 uM after 72 hrs by flow cytometry; type: functional, cell-based
# Summary of the method: (§2)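 Exponentially growing cells were treated for 72 h. Controls received complete medium with 0.5% DMSO for 72 h. Cells were fixed, incubated with RNase and stained. DNA content was measured on a FACScan flow cytometer, and the percentage of cells in each cell-cycle phase was determined.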
# [3] = Cell cycle arrest in human NPC-TW01 cells assessed as accumulation at G2/M phase at 10.5 uM after 72 hrs by flow cytometry; type: functional, cell-based; summary of the method: as §2
# [4] = Cell cycle arrest in human NPC-TW01 cells assessed as accumulation at S phase at 10.5 uM after 72 hrs by flow cytometry; type: functional, cell-based; summary of the method: as §2
# [5] = Antiproliferative activity against human NPC-TW01 cells after 72 hrs by MTT assay; type: functional; details: NPC-TW01, 72 h; summary of the method: as §1
# [6] = system: NCI-H661; assay: Antiproliferative activity against human NCI-H661 cells after 72 hrs by MTT assay; type: functional; details: NCI-H661, 72 h; summary of the method: as §1
# [7] = Cell cycle arrest in human NPC-TW01 cells assessed as accumulation at G0/G1 phase at 30 uM after 24 hrs by flow cytometry; type: functional, cell-based
# Summary of the method: (§3)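 Time course in exponentially growing cells at two concentrations, sampled at the indicated times. Controls were kept in complete medium with 0.3% DMSO for the same periods. Cells were fixed, RNase-treated and stained. DNA content was read on a FACScan flow cytometer, and the percentage of cells in sub-G1, G0/G1, S and G2/M was determined.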
# [8] = Cell cycle arrest in human NPC-TW01 cells assessed as accumulation at sub-G1 phase at 60 uM after 96 hrs by flow cytometry; type: functional, cell-based; summary of the method: as §3
# [9] = Cell cycle arrest in human NPC-TW01 cells assessed as accumulation at G0/G1 phase at 60 uM after 24 hrs by flow cytometry; type: functional, cell-based; summary of the method: as §3
# [10] = Cell cycle arrest in human NPC-TW01 cells assessed as accumulation at S phase at 60 uM after 24 hrs by flow cytometry; type: functional, cell-based; summary of the method: as §3
# [11] = Cell cycle arrest in human NPC-TW01 cells assessed as accumulation at sub-G1 phase at 30 uM after 48 hrs by flow cytometry; type: functional, cell-based; summary of the method: as §3
# [12] = Cell cycle arrest in human NPC-TW01 cells assessed as accumulation at G2/M phase at 30 uM after 72 hrs by flow cytometry; type: functional, cell-based; summary of the method: as §3
# [13] = Cell cycle arrest in human NPC-TW01 cells assessed as accumulation at sub-G1 phase at 30 uM after 72 hrs by flow cytometry; type: functional, cell-based; summary of the method: as §3
# [14] = Cell cycle arrest in human NPC-TW01 cells assessed as accumulation at S phase at 60 uM after 72 hrs by flow cytometry; type: functional, cell-based; summary of the method: as §3
# [15] = Cell cycle arrest in human NPC-TW01 cells assessed as accumulation at sub-G1 phase at 60 uM after 72 hrs by flow cytometry; type: functional, cell-based; summary of the method: as §3
# [16] = Cell cycle arrest in human NPC-TW01 cells assessed as accumulation at G0/G1 phase at 60 uM after 48 hrs by flow cytometry; type: functional, cell-based; summary of the method: as §3
# [17] = Cell cycle arrest in human NPC-TW01 cells assessed as accumulation at sub-G1 phase at 60 uM after 24 hrs by flow cytometry; type: functional, cell-based; summary of the method: as §3
# [18] = Cell cycle arrest in human NPC-TW01 cells assessed as accumulation at G2/M phase at 30 uM after 96 hrs by flow cytometry; type: functional, cell-based; summary of the method: as §3
# [19] = Cell cycle arrest in human NPC-TW01 cells assessed as accumulation at G2/M phase at 60 uM after 72 hrs by flow cytometry; type: functional, cell-based; summary of the method: as §3
# [20] = Cell cycle arrest in human NPC-TW01 cells assessed as accumulation at G2/M phase at 60 uM after 48 hrs by flow cytometry; type: functional, cell-based; summary of the method: as §3
# [21] = Cell cycle arrest in human NPC-TW01 cells assessed as accumulation at G0/G1 phase at 60 uM after 96 hrs by flow cytometry; type: functional, cell-based; summary of the method: as §3
# [22] = Cell cycle arrest in human NPC-TW01 cells assessed as accumulation at sub-G1 phase at 60 uM after 48 hrs by flow cytometry; type: functional, cell-based; summary of the method: as §3
# [23] = Cell cycle arrest in human NPC-TW01 cells assessed as accumulation at S phase at 30 uM after 24 hrs by flow cytometry; type: functional, cell-based; summary of the method: as §3
# [24] = Cell cycle arrest in human NPC-TW01 cells assessed as accumulation at S phase at 60 uM after 48 hrs by flow cytometry; type: functional, cell-based; summary of the method: as §3
# [25] = Cell cycle arrest in human NPC-TW01 cells assessed as accumulation at G2/M phase at 30 uM after 24 hrs by flow cytometry; type: functional, cell-based; summary of the method: as §3
# [26] = Cell cycle arrest in human NPC-TW01 cells assessed as accumulation at G0/G1 phase at 30 uM after 96 hrs by flow cytometry; type: functional, cell-based; summary of the method: as §3
# [27] = Cell cycle arrest in human NPC-TW01 cells assessed as accumulation at S phase at 30 uM after 96 hrs by flow cytometry; type: functional, cell-based; summary of the method: as §3
# [28] = Cell cycle arrest in human NPC-TW01 cells assessed as accumulation at G0/G1 phase at 60 uM after 72 hrs by flow cytometry; type: functional, cell-based; summary of the method: as §3
# [29] = Cell cycle arrest in human NPC-TW01 cells assessed as accumulation at G2/M phase at 60 uM after 24 hrs by flow cytometry; type: functional, cell-based; summary of the method: as §3
# [30] = Cell cycle arrest in human NPC-TW01 cells assessed as accumulation at G2/M phase at 30 uM after 48 hrs by flow cytometry; type: functional, cell-based; summary of the method: as §3
# [31] = Cell cycle arrest in human NPC-TW01 cells assessed as accumulation at sub-G1 phase at 30 uM after 96 hrs by flow cytometry; type: functional, cell-based; summary of the method: as §3
# [32] = Cell cycle arrest in human NPC-TW01 cells assessed as accumulation at S phase at 60 uM after 96 hrs by flow cytometry; type: functional, cell-based; summary of the method: as §3
# [33] = Cell cycle arrest in human NPC-TW01 cells assessed as accumulation at sub-G1 phase at 30 uM after 24 hrs by flow cytometry; type: functional, cell-based; summary of the method: as §3
# [34] = Cell cycle arrest in human NPC-TW01 cells assessed as accumulation at G0/G1 phase at 30 uM after 72 hrs by flow cytometry; type: functional, cell-based; summary of the method: as §3
# [35] = Cell cycle arrest in human NPC-TW01 cells assessed as accumulation at S phase at 30 uM after 72 hrs by flow cytometry; type: functional, cell-based; summary of the method: as §3
# [36] = Cell cycle arrest in human NPC-TW01 cells assessed as accumulation at G0/G1 phase at 30 uM after 48 hrs by flow cytometry; type: functional, cell-based; summary of the method: as §3
# [37] = Cell cycle arrest in human NPC-TW01 cells assessed as accumulation at G2/M phase at 60 uM after 96 hrs by flow cytometry; type: functional, cell-based; summary of the method: as §3
# [38] = Cell cycle arrest in human NPC-TW01 cells assessed as accumulation at S phase at 30 uM after 48 hrs by flow cytometry; type: functional, cell-based; summary of the method: as §3
# [39] = Cell cycle arrest in human NPC-TW01 cells assessed as accumulation at G2/M phase at 48.0 uM after 72 hrs by flow cytometry; type: functional, cell-based; summary of the method: as §2
# [40] = Cell cycle arrest in human NPC-TW01 cells assessed as accumulation at G0/G1 phase at 48.0 uM after 72 hrs by flow cytometry; type: functional, cell-based; summary of the method: as §2
# [41] = Cell cycle arrest in human NPC-TW01 cells assessed as accumulation at S phase at 48.0 uM after 72 hrs by flow cytometry; type: functional, cell-based; summary of the method: as §2
# [42] = Cell cycle arrest in human NPC-TW01 cells assessed as accumulation at sub-G1 phase at 48.0 uM after 72 hrs by flow cytometry; type: functional, cell-based; summary of the method: as §2
smiles,measurement,setting,value
COc1ccc(NC(=O)COc2ccc3oc(-c4ccccc4)cc(=O)c3c2)cc1,GI50,[1],3.01 µM
same,Activity,[2],3.3%
same,Activity,[3],5.3%
same,Activity,[4],13.6%
same,GI50,[5],0.71 µM
same,GI50,[6],0.84 µM
O=C(COc1ccc2oc(-c3ccccc3)cc(=O)c2c1)Nc1ccc(F)cc1,Activity,[7],52%
same,Activity,[8],12.7%
same,Activity,[9],51.5%
same,Activity,[10],26.4%
same,Activity,[11],2.59%
same,Activity,[12],9.47%
same,Activity,[13],4.79%
same,GI50,[1],0.47 µM
same,Activity,[14],15.7%
same,Activity,[15],4.5%
same,Activity,[16],68.3%
same,Activity,[17],2.27%
same,Activity,[18],8.6%
same,Activity,[2],4%
same,Activity,[19],6.64%
same,Activity,[20],10.5%
same,Activity,[21],66.7%
same,Activity,[22],2.87%
same,Activity,[23],27.6%
same,Activity,[24],18.4%
same,Activity,[25],17%
same,Activity,[3],5.2%
same,Activity,[26],70.7%
same,Activity,[27],15.1%
same,Activity,[28],73.7%
same,Activity,[29],19.8%
same,Activity,[30],13.4%
same,Activity,[31],5.62%
same,Activity,[32],12.8%
same,Activity,[4],13.6%
same,Activity,[33],3.45%
same,Activity,[34],71%
same,Activity,[35],14.7%
same,Activity,[36],59.8%
same,Activity,[37],7.78%
same,GI50,[5],0.74 µM
same,Activity,[38],24.2%
same,GI50,[6],1.47 µM
O=C(COc1c(-c2ccccc2)oc2ccccc2c1=O)Nc1ccc2ccccc2c1,GI50,[1],> 10 µM
same,GI50,[5],6.52 µM
same,GI50,[6],6.5 µM
O=C(COc1ccc2c(=O)cc(-c3ccccc3)oc2c1)Nc1ccc(-c2ccccc2)cc1,GI50,[1],2.48 µM
same,GI50,[5],1.61 µM
same,GI50,[6],1.28 µM
O=C(COc1ccc2c(=O)cc(-c3ccccc3)oc2c1)Nc1ccc2ccccc2c1,GI50,[1],> 10 µM
same,GI50,[5],> 10 µM
same,GI50,[6],> 10 µM
COc1ccc(NC(=O)COc2ccc3c(=O)c(-c4ccccc4)coc3c2)cc1,GI50,[1],4.55 µM
same,GI50,[5],6.7 µM
same,GI50,[6],9.53 µM
COc1ccc(/C(COc2ccc3oc(-c4ccccc4)cc(=O)c3c2)=N/O)cc1,Activity,[39],70.8%
same,Activity,[40],0.5%
same,Activity,[41],27.5%
same,Activity,[42],1.2%
O=C(COc1ccc2c(=O)cc(-c3ccccc3)oc2c1)Nc1ccccc1,GI50,[1],> 10 µM
same,GI50,[5],> 10 µM
same,GI50,[6],> 10 µM
O=C(COc1ccc2c(=O)c(-c3ccccc3)coc2c1)Nc1ccc2ccccc2c1,GI50,[1],7.68 µM
same,GI50,[5],1.37 µM
same,GI50,[6],> 10 µM
O=C(COc1ccc2oc(-c3ccccc3)cc(=O)c2c1)Nc1ccccc1,GI50,[1],1.43 µM
same,GI50,[5],1.26 µM
same,GI50,[6],5.6 µM
O=C(COc1ccc2oc(-c3ccccc3)cc(=O)c2c1)Nc1ccc2ccccc2c1,GI50,[1],> 10 µM
same,GI50,[5],6.75 µM
same,GI50,[6],6.71 µM
